EBI2 block = EBI2 (human) antagonism; EBI2 beta-arrestin recruitment, luminescence, 7a,25-OHC stimulated; AID 651636; 360,000 compounds, 0.81% hits; inhibition, % at 5 µM; P32249; in the data active = inhibition above about 38%;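 note: enzyme fragment complementation signal reports receptor beta-arrestin coupling in cells; 0% = agonist plus DMSO wells and 100% = wells without agonist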
Target sequence (P32249 whole entry, looked up, the tested form may be a part): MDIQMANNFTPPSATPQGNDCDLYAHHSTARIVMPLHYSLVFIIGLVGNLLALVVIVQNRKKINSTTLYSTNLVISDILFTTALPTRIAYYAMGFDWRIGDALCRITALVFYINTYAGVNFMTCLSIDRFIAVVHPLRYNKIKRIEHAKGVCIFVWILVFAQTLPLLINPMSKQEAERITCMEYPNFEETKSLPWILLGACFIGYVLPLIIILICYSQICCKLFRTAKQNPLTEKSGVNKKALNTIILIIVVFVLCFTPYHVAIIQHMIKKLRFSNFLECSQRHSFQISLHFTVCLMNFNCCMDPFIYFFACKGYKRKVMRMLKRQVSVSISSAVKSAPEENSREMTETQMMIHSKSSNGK
CXCR6 inh = blocks human CXCR6 beta-arrestin recruitment; O00574; CHO-K1 PathHunter CXCR6 beta-arrestin, luminescence; inhibition, % at 20 µM; 360,000 compounds, 0.36% hits; in the data active = inhibition above about 34%, passing the limit was not always enough;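 note: antagonist mode with CXCL16 agonist at 10 nM final; 0% = 10 nM CXCL16 with DMSO and 100% = unstimulated wells without agonist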
Target sequence (O00574 whole entry, looked up): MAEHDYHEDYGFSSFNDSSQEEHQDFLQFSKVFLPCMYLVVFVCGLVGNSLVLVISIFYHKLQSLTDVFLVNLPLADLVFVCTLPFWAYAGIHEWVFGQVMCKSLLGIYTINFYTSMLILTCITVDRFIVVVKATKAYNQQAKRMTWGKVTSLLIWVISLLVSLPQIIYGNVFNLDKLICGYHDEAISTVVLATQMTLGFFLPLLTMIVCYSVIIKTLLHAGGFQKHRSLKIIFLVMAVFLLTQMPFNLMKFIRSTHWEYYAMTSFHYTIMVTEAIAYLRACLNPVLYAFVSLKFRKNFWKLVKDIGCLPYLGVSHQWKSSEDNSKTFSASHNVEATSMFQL
APJ antagonist = antagonists of human APJ apelin receptor; P35414; CHO-K1 APJ beta-arrestin complementation, luminescence; inhibition, % at 20 µM; 330,000 compounds, 0.32% hits;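 active = inhibition above about 40% at 20 µM, limit read from the data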;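 note: cells challenged with 10 nM apelin-13 agonist together with compound; plate controls were apelin-13 plus DMSO wells for no effect and DMSO wells lacking apelin-13 for full effect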
APJ agonist = activates the human apelin receptor APJ; P35414; CHO-K1 APJ PathHunter beta-arrestin, luminescence; 0% DMSO wells, 100% apelin; activation, % at 20 µM; 330,000 compounds, 0.11% hits;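 active = activation more than six SD over the plate average, tested at 20 µM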;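 note: 0% = DMSO alone and 100% = apelin-13 at 10 nM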
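Test system: CHO-K1 APJ beta-arrestin complementation cell line | Compound: Single test compound dose, 20 µM final, 1% DMSO | Incubation: Compound 90 min 25 °C, reagent 1 h | Measured by: beta-gal luminescence | Read-out basis: APJ–arrestin association signal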
CCR6 antagonist = blocks CCL20-driven beta-arrestin recruitment at human CCR6. P51684. 340,000 compounds, 0.49% hits. inhibition, % at 20 µM. AID 493098. CHO-K1 CCR6 PathHunter beta-arrestin, luminescence, CCL20-stimulated;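 active = compounds whose inhibition of the agonist-driven luminescence signal at 20 µM reaches about 50%, limit read from the data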;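 note: cells stimulated with CCL20 at 14 nM final; plate controls were DMSO with CCL20 for no effect and DMSO without agonist for full effect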
EBI2 antag conf = EBI2 (human) antagonism, single concentration confirmation; 2,400 compounds, 29% hits; inhibition, % at 5 µM; shares compounds with EBI2 block; EBI2 beta-arrestin luminescence, 7a,25-OHC antagonism;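 active = inhibition of at least 50%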
EBI2 ag = counter-screen for EBI2 antagonists: EBI2 agonist activity. EBI2-expressing cells, agonist mode, luminescence, 60 min; 0% vehicle, 100% 7α,25-dihydroxycholesterol control. 2,400 tested, under 10 active. shares compounds with EBI2 block. activation, % at 5 µM. AID 652000;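 active = activation of at least 50%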
bGal cs = counter-screen for EBI2 antagonists: E. coli beta-galactosidase inhibition; 2,400 compounds, 1% hits; AID 652176; purified beta-galactosidase, luminescent Galacton Star, 15 min; shares compounds with EBI2 block; inhibition, % at 5 µM;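 active = replicate-average signal at least 3 plate SD below neutral wells, shown as high inhibition, flagging enzyme-inhibiting false positives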;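 note: 0% = DMSO wells with enzyme and 100% = wells lacking enzyme; higher means stronger loss of beta-gal luminescence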
* = called active by the depositor; nt = no result given; ! = not confirmed by another sample. Sampled rows, rich in hits. Any-hit rate of the full collection: about 1.5%.

SMILES | EBI2 block | CXCR6 inh | APJ antagonist | APJ agonist | CCR6 antagonist | EBI2 antag conf | EBI2 ag | bGal cs
COc1ccc(C(C)=O)cc1CSc1nc2ccccc2c(=O)n1-c1ccccc1C | 44* | 12 | 1 | 4 | 2 | 23 | 1 | 7
COCCCN(Cc1ccco1)C(=O)Cn1ncc2c(=O)oc3ccc(C)cc3c21 | 55* | -7 | -11 | -1 | 11 | 40 | -1 | -12
Cc1ccc(/C=C/C(=O)N2CCN(S(=O)(=O)c3c(C)c(C)cc(C)c3C)CC2)o1 | 50* | 9 | 5 | -4 | 5 | 32 | 1 | 3
O=C(COC(=O)c1ccco1)Nc1cc(S(=O)(=O)N2CCCCC2)ccc1Cl | 11 | 8 | -1 | -3 | 9 | nt | nt | nt
Cc1cccc(Nc2nc(-c3c(C)nc4ccccn34)cs2)c1 | 63* | 1 | 15 | -1 | 4 | 54* | 1 | 7
COc1ccc([C@H]2CC(=O)C=C(c3ccc(OC(F)(F)F)cc3)C2)cc1 | 68* | 2 | 15 | -2 | 14 | 40 | -1 | -9
CN1CCC(N(C)S(=O)(=O)c2ccc(NC(=O)COc3ccc(Cl)cc3)cc2)CC1 | 54* | -2 | -1 | -1 | 25 | 29 | 1 | 6
CCOC(=O)C(C)Oc1ccc(NC(=O)C(Cl)Cl)cc1 (configuration not stated) | -1 | 2 | 10 | -2 | 0 | nt | nt | nt
[O-][n+]1onc2c1CCc1c-2nc(-c2ccccc2)n1OCc1ccccc1 | 49* | 9 | -17 | -3 | 17 | 40 | 0 | 4
C/C(N)=C(/C#N)C(=O)COC(=O)CCCNC(=O)c1ccc(Cl)cc1 | 4 | 1 | 3 | -1 | 12 | nt | nt | nt
CC(=O)N1N=C(c2ccccc2)CC1c1cccc([N+](=O)[O-])c1 (configuration not stated) | 21 | 34 | 39 | -6 | 46 | nt | nt | nt
O=C(Nc1ccccc1N1CCCC1)C1CCN(C(=O)c2ccc(Cl)cc2)CC1 | 32 | -5 | 22 | -6 | 11 | nt | nt | nt
COC(=O)c1cc(=O)n(CCc2ccccc2)c(=Nc2ccc(F)cc2)s1 | 36 | 10 | 12 | -2 | 26 | nt | nt | nt
CC1(c2nnc(-c3ccc(F)cc3)o2)CC(c2c(Cl)cccc2Cl)=NO1 (configuration not stated) | 50* | 0 | 13 | -4 | 12 | 49 | 0 | 4
C=CCN1C(=O)NC(c2ccc(OC)cc2)(C(F)(F)F)S/C1=C(\C#N)c1nnc(N2CCOCC2)n1-c1ccccc1 (configuration not stated) | 68* | -2 | -7 | -4 | -3 | 69* | 0 | 6
Cc1ccc(NC(=O)CN(C)C(=O)C(C)N2CCN(Cc3ccccc3C)CC2)cc1 (configuration not stated) | -16 | 2 | 16 | -2 | 13 | nt | nt | nt
Cc1ccc(CCNC(=O)C23CN(Cc4ccccc4)CC2C(c2ccc([N+](=O)[O-])cc2)=NO3)cc1 (configuration not stated) | 65* | 1 | -17 | 8 | 2 | 43 | -1 | -1
CN1CCN(S(=O)(=O)c2ccc(NC(=S)NC(=O)c3ccc(Cl)cc3)cc2)CC1 | -2 | 17 | nt | nt | 32 | nt | nt | nt
Cc1ccc(C(=O)N2CCN(S(=O)(=O)c3ccc(C)cc3)CC2)cc1 | 5 | -3 | -3 | -1 | 16 | nt | nt | nt
O=C(Cn1cccc1C(=O)c1ccccc1)NCCc1ccc(Cl)cc1 | 49* | 0 | 19 | -4 | 11 | 16 | 1 | 5
Cc1cccc(C)c1NC(=O)C(CCc1ccccc1)n1c(=O)c(-c2ccccc2)nc2ccccc21 (configuration not stated) | 23 | nt | nt | nt | nt | nt | nt | nt
CCCCn1c(N)c(N(CC)C(=O)c2cc(CC)c(C)s2)c(=O)[nH]c1=O | -6 | 5 | 2 | -3 | 16 | nt | nt | nt
CCCN1CCN(C(=O)c2ccc3[nH]c(C)c(C)c3c2)CC1 | 73* | 0 | nt | nt | nt | 46 | -1 | -11
Nc1ccccc1N=Cc1ccc(-c2cccc(Cl)c2)o1 | 42* | 25 | -8 | 9 | 11 | 33 | -1 | -8
C[C@@H]1CN([C@@H](C)CO)S(=O)(=O)c2ccc(Br)cc2O[C@@H]1CN(C)C(=O)c1ccccn1 | 0 | 4 | nt | nt | nt | nt | nt | nt
SMILES | EBI2 block | CXCR6 inh | APJ antagonist | APJ agonist | CCR6 antagonist | EBI2 antag conf | EBI2 ag | bGal cs
COc1ccccc1N1CCN(C(=O)c2ccoc2C)CC1 | -7 | 0 | -9 | -2 | -20 | nt | nt | nt
Cc1cc(Cl)ccc1NC(=O)CN1C(=O)NC2(CCCc3ccccc32)C1=O (configuration not stated) | -5 | 0 | -60 | 7 | 2 | nt | nt | nt
CSc1cccc(NC(=O)Nc2ccccc2C(N)=O)c1 | 3 | 4 | 3 | -2 | 2 | nt | nt | nt
CCOC(=O)C1CCN(C(=O)c2cc3c(C)cc(C)cc3[nH]2)CC1 | 46* | -4 | 0 | -3 | 8 | 31 | 1 | 5
COC(=O)c1[nH]c2cc(OC)ccc2c1NC(=O)CN1CCN(c2cccc(C)c2)C(C)C1 (configuration not stated) | 73* | 7 | -10 | -7 | 10 | 70* | -1 | -7
CCOC(=O)c1ccc(N=c2sc(C(=O)OC)cc(=O)n2CCCN2CCOCC2)cc1 | 68* | 10 | 14 | -4 | 10 | 67*! | 0 | -12
O=C(Nc1cccc(C(F)(F)F)c1)N1CCC(c2nc(-c3ccc(F)cc3)no2)CC1 | 43* | -22 | -30 | -3 | -3 | 6 | -1 | -11
O=C(NCc1ccccc1)c1ccc(Oc2ccc(C(=O)NCc3ccccc3)cc2)cc1 | 47* | -2 | -7 | -3 | -7 | 21 | 1 | 8
O=C(CN1CCN(Cc2ccccc2)CC1)N/N=C/c1ccc(Br)s1 | 44* | -4 | -7 | -1 | 1 | 33 | 2 | 2
CC(C)Cc1nc2sc3c(NCc4ccco4)ncnc3c2c2c1COC(C)(C)C2 | 47* | 3 | -9 | -4 | -5 | 42 | 0 | 4
CN(NC(=S)Nc1ccc(OC(F)F)cc1)C(=S)Nc1ccc(OC(F)F)cc1 | 43* | 2 | 20 | -5 | 20 | 17 | 2 | 6
O=C(c1ccco1)N1CCN(C2CC(=O)N(c3ccc(F)c(Cl)c3)C2=O)CC1 (configuration not stated) | 1 | 4 | 15 | -2 | -1 | nt | nt | nt
COc1ccc(CNC(=O)C2CCN(S(=O)(=O)c3cccc(C(F)(F)F)c3)CC2)cc1 | 54* | -6 | 5 | 1 | 10 | 38 | 0 | -16
S=C1NC2(CCCCC2)Nc2ccccc21 | -9 | 4 | 4 | -3 | 1 | nt | nt | nt
OC(COc1ccc2cc(Br)ccc2c1)CN1CCN(c2ccccn2)CC1 (configuration not stated) | 82* | -13 | 16 | -3 | -6 | 49 | 1 | -13
N=C1SC(c2ccccc2)C(=O)N1c1ncc(Cc2ccccc2)s1 (configuration not stated) | 1 | 24 | -9 | -3 | 45 | nt | nt | nt
Cc1cc(C)cc(C(=O)NCC(=O)N2CCN(C(c3ccccc3)c3ccccc3)CC2)c1 | -5 | 9 | -4 | -2 | 2 | nt | nt | nt

Compound activity as filed in PubChem BioAssay.
